PERK inh: human PERK inhibition, primary cell-based screen; Q9NZJ5; CHO PERK-DD fusion, SEAP luminescence translation reporter; inhibition, % at 5.6 µM; hit rate 0.17% among 220,000;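 active = inhibition above the mean inhibition of all tested compounds plus 3 SD, set separately per screening campaign, cut at about 2.9% in these data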;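 also: PERK kinase domain activated by AP20187 dimerizer at 100 nM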
STAT1 inh: STAT1 signaling inhibition; NIH 3T3 STAT1-luciferase reporter, IFN-gamma, luminescence; inhibition, % at 5.5 µM; hit rate 0.35% among 200,000; AID 920;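 active = inhibition above a set limit, the mean inhibition across all tested compounds plus 3 SD, cut at about 34% in these data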
STAT3 inh-1: reduces IL-6 driven STAT3 reporter signal; U3A cells, IL-6 STAT3-luciferase reporter, luminescence; host cell line lacks STAT1; inhibition, % at 5.5 µM; hit rate 0.89% among 190,000; AID 862;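 active = inhibition above the mean inhibition across all screened compounds plus 3 SD, cut at about 44% in these data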
STAT3 act: activators of IL-6 induced STAT3 signaling; U3A cells, IL-6 STAT3-luciferase reporter, luminescence; 100% = signal with IL-6 EC80 alone; activation (% of control), % at 5.6 µM; hit rate 0.91% among 190,000;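 active = activation above the screen-wide mean of compound activation plus 3 SD, cut at about 130% in these data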
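System – human U3A cells carrying STAT3-luciferase construct · Probe or stimulus – Interleukin-6, 33 ng/mL · Schedule – compound 1 h, then IL-6 6 h at 37 °C · Signal – luminescence from STAT3-driven luciferase reporter · Evaluation – percent of IL-6-only median luminescence · Benchmarks – IL-6-only high control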
STAT3 inh-2: confirmation of STAT3 signaling inhibitors; U3A cells, IL-6 STAT3 luciferase reporter, luminescence; cell line lacks STAT1; AID 1265; shares compounds with STAT3 inh-1; hit rate 45% among 1,200; inhibition, % at 5.7 µM;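 active = inhibition above the hit cutoff computed for the primary STAT3 screen, cut at about 44% in these data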
NFkB inh 2: NF-kappaB inhibition in STAT3 inhibitor counter-screen; inhibition, % at 5.7 µM; HEK293T NF-kB luciferase reporter, TNF-alpha induced; AID 1308; shares compounds with STAT3 inh-1; hit rate 36% among 1,200;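 active = inhibition above the mean of solvent-only control wells plus 3 SD, cutoff set per campaign, cut at about 13% in these data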
STAT1 inh STAT3c: inhibits STAT1, counter-screen to STAT3 inhibitors; inhibition, % at 5.7 µM; AID 1317; hit rate 27% among 1,200; shares compounds with STAT3 inh-1; NIH 3T3 STAT1-luciferase reporter, IFN-gamma induced, luminescence;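 active = inhibition above the mean plus 3 SD of solvent-only control wells, limit set per screening run, cut at about 16% in these data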
Of the large screens only hits and unclear results are named; the others gave an inactive call (follow-up assays come after a bar, where shown); ! = not confirmed by another sample. A selection: hits, their analogues and other compounds. The true share with any hit is near 1.8%.

COc1ccc(-c2nc(-c3ccc(Br)o3)no2)cc1	STAT3 inh-1 49 | STAT3 inh-2 inactive | NFkB inh 2 inactive | STAT1 inh STAT3c inactive
COc1ccc(CC(=O)Nc2ccc(-c3ccc4nnc(C)n4n3)cc2)cc1OC	none
CC(=O)c1c(C)[nH]c(C(=O)OCc2ccccc2)c1C	none
NC(=O)c1ccccc1N/C=C/C(=O)c1ccccc1	STAT3 inh-1 49.0 | STAT3 inh-2 inactive | NFkB inh 2 inactive | STAT1 inh STAT3c inactive
Cc1nn(CCCC(=O)Nc2c(F)cc(F)cc2Br)c(C)c1[N+](=O)[O-]	none
O=C(Nc1ccncc1)c1ccc(-c2ccccc2)cc1	STAT3 inh-1 82 | STAT3 inh-2 77 | NFkB inh 2 inactive | STAT1 inh STAT3c inactive
COc1ccccc1-n1c(-c2ccccc2)c[n+]2c1CCc1ccccc1-2	STAT1 inh 34!, STAT3 inh-1 86 | STAT3 inh-2 74 | NFkB inh 2 inactive | STAT1 inh STAT3c 21
CN(Cc1ccccc1)S(=O)(=O)c1ccccc1[N+](=O)[O-]	none
CSc1nnc(-c2ccccc2)c(-c2ccccc2)n1	none (no result: STAT1 inh, STAT3 inh-1, STAT3 act)
O=C1C(=O)c2ccccc2C(O)=C1c1ccccc1F	none (no result: STAT1 inh, STAT3 inh-1, STAT3 act)
Cc1[nH]c2ccccc2c1C(=O)Cn1c(=O)oc2ccccc21	none
O=C1C(c2ccnc3ccccc23)=C(O)c2ccccc21	STAT3 inh-1 48 | STAT3 inh-2 inactive | NFkB inh 2 38 | STAT1 inh STAT3c inactive
COc1ccc(-c2nn(C)c3sc(C(=O)N4CCOCC4)cc23)cc1OC	none
CCCCOc1ncnc2c1[nH]c1ccccc12	STAT3 inh-1 50.1 | STAT3 inh-2 inactive | NFkB inh 2 19.1 | STAT1 inh STAT3c 25.0
O=C(Nc1ccc(Cc2ccncc2)cc1)c1ccc(S(=O)(=O)N2CCCC2)cc1	STAT3 inh-1 68.0 | STAT3 inh-2 66.4 | NFkB inh 2 14.8 | STAT1 inh STAT3c inactive
Cc1cc(C(=O)NC2=NCCS2)cs1	none
CC(=O)n1nc(-c2ccc(C)cc2)nc1NCc1ccc(F)cc1	none
CCOC(=O)C1CCCN(S(=O)(=O)c2cc(OCC(=O)NC3CCCCC3)c(C)cc2Cl)C1 (stereo not given)	none
N=c1c2c(n(Cc3ccccc3)c3c1CCC3)CCC2	STAT3 inh-1 48.9 | STAT3 inh-2 inactive | NFkB inh 2 inactive | STAT1 inh STAT3c 23.7
COc1ccc(-c2cn3nc4c(nc3n2)CCCC4)cc1	STAT3 inh-1 70.2 | STAT3 inh-2 inactive | NFkB inh 2 inactive | STAT1 inh STAT3c inactive
COC(=O)c1ccc(NC(=O)Nc2ccccc2F)cc1	STAT3 inh-1 48 | STAT3 inh-2 inactive | NFkB inh 2 inactive | STAT1 inh STAT3c inactive
COC(=O)c1cccnc1NC(=S)NNC(=O)c1ccccc1	none
COc1ccc(-n2ncc3c(NCC(C)C)ncnc32)cc1	none
Cc1ccc(S(=O)(=O)/N=C2/C=C(C3C(=O)CC(C)(C)CC3=O)C(=O)c3ccccc32)cc1	none
CCCOC(=O)c1ccc(NC(=O)c2cc(Cl)ccc2OC)cc1	none
CCCCOc1ncnc2c1[nH]c1ccc(OCC)cc12	none
CCCCn1c2c(c(=N)c3ccccc31)CCC2	none (no result: STAT1 inh, STAT3 inh-1, STAT3 act)
CC1(C)Cc2ccccc2-c2nnc(SCC(=O)N3CCN(c4ccccc4)CC3)n21	STAT3 inh-1 43.5 | STAT3 inh-2 inactive | NFkB inh 2 inactive | STAT1 inh STAT3c inactive
CC1CCCN(C(=O)c2cc3c(-c4ccc(Cl)cc4)nn(C)c3s2)C1 (stereo not given)	none
Fc1ccccc1/C=C/c1ccc2ccccc2n1	STAT3 inh-1 72.5 | STAT3 inh-2 inactive | NFkB inh 2 30.5 | STAT1 inh STAT3c inactive
O=S(=O)(c1ccc2c(c1)OCCO2)N1CCC(c2nc3ccccc3s2)CC1	STAT3 inh-1 53.4 | STAT3 inh-2 44.2 | NFkB inh 2 inactive | STAT1 inh STAT3c inactive
Cn1c(CN2CCCCC2)nc2cc(NC(=O)c3ccc(Cl)cc3)ccc21	STAT3 inh-1 70 | STAT3 inh-2 70 | NFkB inh 2 23 | STAT1 inh STAT3c inactive
COc1ccc(/C=N/Nc2nc3ccccc3s2)cc1O	STAT3 inh-1 60 | STAT3 inh-2 inactive | NFkB inh 2 inactive | STAT1 inh STAT3c inactive
